Assay results published in BindingDB's records for doi:10.1021/jm9910324 (University of Camerino, 1999).
Counter-ions that a name gives are not always drawn. Each block holds one molecule with its values, some of them ahead of it.

Key:
[1] = target: T1, Alpha-2A adrenergic receptor [16-465]/Alpha-2B adrenergic receptor/Alpha-2C adrenergic receptor (Rattus norvegicus, UniProt P19328+P22086+P22909); test: The binding affinity was evaluated on alpha-2 adrenergic receptor expressed in rat cortex by using [3H]rauwolscine as radioligand.
T1 construct: 16-465
T1 sequence (P22909 whole entry): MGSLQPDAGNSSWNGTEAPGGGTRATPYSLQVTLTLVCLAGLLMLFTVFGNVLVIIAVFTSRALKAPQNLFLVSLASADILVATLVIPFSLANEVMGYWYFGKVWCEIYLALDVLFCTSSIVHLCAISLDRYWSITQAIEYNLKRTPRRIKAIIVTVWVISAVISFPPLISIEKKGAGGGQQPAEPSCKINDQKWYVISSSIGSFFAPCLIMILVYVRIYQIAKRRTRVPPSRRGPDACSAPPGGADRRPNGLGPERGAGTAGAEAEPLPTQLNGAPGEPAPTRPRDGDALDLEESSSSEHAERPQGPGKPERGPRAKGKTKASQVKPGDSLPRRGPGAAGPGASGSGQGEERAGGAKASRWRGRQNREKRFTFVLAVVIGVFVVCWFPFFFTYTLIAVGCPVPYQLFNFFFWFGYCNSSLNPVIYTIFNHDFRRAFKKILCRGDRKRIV
T1 sequence (P22086 whole entry): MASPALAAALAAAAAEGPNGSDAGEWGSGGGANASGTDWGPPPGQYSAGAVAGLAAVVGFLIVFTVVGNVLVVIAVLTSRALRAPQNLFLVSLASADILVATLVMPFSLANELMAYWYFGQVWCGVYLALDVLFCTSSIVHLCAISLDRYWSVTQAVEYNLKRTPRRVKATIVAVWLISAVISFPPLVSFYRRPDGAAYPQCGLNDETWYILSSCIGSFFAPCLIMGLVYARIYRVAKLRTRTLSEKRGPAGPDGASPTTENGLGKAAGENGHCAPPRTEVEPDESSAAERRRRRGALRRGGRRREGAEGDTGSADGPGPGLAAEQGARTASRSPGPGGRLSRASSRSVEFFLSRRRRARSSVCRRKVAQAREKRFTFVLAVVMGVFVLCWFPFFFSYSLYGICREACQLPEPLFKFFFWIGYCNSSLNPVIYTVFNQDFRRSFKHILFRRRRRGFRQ
T1 sequence (P19328 whole entry): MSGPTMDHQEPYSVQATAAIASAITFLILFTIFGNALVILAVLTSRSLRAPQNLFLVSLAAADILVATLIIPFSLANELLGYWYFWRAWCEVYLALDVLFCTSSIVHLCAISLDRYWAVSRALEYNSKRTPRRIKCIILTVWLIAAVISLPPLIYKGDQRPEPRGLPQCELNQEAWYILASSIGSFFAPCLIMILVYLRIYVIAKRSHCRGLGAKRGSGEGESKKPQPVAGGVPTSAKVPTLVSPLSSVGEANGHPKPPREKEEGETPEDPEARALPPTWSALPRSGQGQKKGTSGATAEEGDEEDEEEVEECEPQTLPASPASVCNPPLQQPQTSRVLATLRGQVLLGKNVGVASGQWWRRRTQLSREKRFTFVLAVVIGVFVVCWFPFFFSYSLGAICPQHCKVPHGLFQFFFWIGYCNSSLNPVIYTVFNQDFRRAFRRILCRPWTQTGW
Procedure, shortened: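 Male Sprague-Dawley rat cerebral cortex membranes, washed in Tris-HCl pH 7.4 and held in buffer with 10 μM pargiline and 0.1% ascorbic acid. Incubated 30 min at 25 °C with 0.5-1.5 nM [3H]rauwolscine; nonspecific binding with 10 μM phentolamine. Filtration, scintillation counting. Ki from Cheng-Prusoff; 2-3 experiments in triplicate.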

[2] = target: T2, Alpha-1B adrenergic receptor (Homo sapiens, UniProt P35368); test: The binding affinity was evaluated on cloned human alpha-1B adrenergic receptor expressed in chinese hamster ovary(CHO) cells by using [3H]prazosin as radioligand.
T2 sequence (P35368 whole entry): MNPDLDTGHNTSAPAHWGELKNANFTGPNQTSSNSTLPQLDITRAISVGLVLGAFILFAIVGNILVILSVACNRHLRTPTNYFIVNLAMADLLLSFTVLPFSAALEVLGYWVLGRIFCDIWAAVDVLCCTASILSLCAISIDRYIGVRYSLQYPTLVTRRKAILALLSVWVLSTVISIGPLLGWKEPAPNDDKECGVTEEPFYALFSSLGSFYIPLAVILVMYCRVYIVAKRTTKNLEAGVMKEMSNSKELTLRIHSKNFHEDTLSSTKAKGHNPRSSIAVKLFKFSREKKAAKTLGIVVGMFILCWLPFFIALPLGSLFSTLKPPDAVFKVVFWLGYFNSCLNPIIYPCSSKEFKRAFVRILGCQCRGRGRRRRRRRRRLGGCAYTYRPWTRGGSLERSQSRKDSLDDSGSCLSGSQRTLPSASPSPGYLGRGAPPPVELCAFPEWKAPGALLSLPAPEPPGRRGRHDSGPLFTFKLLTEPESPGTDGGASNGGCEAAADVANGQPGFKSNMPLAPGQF
Procedure, shortened: (§1)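 Membranes (30 μg protein) from CHO cells stably expressing each human α1 subtype, in 50 mM Tris-HCl pH 7.4. Incubated with 0.1–0.4 nM [3H]prazosin for 30 min at 25 °C, competitor 1 pM–10 μM. Nonspecific binding with 10 μM phentolamine. Ki by Cheng-Prusoff. 2–3 experiments in triplicate.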

[3] = target: 5-hydroxytryptamine receptor 2A (Rattus norvegicus, UniProt P14842); test: The binding affinity was evaluated on 5-hydroxytryptamine 2A receptor expressed in rat cortex by using [3H]ketanserin as radioligand.
Sequence of 5-hydroxytryptamine receptor 2A (P14842 whole entry): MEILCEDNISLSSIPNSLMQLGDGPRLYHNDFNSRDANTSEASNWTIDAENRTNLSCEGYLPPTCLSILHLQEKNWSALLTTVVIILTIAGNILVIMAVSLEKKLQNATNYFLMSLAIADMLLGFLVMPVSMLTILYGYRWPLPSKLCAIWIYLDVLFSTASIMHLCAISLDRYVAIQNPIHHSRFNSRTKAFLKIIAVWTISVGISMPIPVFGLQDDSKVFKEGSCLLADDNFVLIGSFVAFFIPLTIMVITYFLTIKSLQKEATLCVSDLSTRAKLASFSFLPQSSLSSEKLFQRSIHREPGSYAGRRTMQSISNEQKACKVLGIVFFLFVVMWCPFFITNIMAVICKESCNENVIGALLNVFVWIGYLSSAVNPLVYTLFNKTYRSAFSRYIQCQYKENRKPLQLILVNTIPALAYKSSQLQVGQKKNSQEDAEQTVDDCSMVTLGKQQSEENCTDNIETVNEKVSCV
Procedure, shortened: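 Rat cerebral cortex membranes in Tris-HCl pH 7.4 with 10 μM pargyline and 0.1% ascorbic acid. Incubated 20 min at 37 °C with 0.7–1.3 nM [3H]ketanserin. Nonspecific binding with 2 μM ketanserin. Filtration and scintillation counting. Ki by Cheng-Prusoff. 2–3 experiments in triplicate.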

D(2) dopamine receptor = D(2) dopamine receptor (Rattus norvegicus, UniProt P61169); test: The binding affinity was evaluated on Dopamine receptor D2 expressed in rat striatum by using [3H]spiperone as radioligand
Sequence of D(2) dopamine receptor (P61169 whole entry): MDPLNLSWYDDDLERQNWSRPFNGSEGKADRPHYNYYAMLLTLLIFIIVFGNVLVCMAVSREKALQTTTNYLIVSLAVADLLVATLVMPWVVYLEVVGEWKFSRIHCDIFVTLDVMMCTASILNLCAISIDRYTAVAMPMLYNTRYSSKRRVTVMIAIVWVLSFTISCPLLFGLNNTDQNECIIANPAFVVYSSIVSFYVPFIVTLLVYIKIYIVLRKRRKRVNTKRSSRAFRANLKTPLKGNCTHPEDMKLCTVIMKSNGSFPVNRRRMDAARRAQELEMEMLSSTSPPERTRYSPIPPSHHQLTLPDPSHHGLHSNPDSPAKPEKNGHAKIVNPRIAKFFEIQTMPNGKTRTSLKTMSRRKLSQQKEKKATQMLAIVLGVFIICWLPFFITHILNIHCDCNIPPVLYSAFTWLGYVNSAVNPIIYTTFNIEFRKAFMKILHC
Procedure, shortened: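 Rat striatum membranes in Tris-HCl with 10 μM pargyline, 0.1% ascorbic acid, 120 mM NaCl, 5 mM KCl, 2 mM CaCl2, 1 mM MgCl2. Incubated 15 min at 37 °C with 0.2–0.6 nM [3H]spiperone. Nonspecific binding with 1 μM (+)-butaclamol. Ki by Cheng-Prusoff. 2–3 experiments in triplicate.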

[4] = target: T3, Alpha-1D adrenergic receptor (Homo sapiens, UniProt P25100); test: The binding affinity was evaluated on cloned human Alpha-1D adrenergic receptor expressed in chinese hamster ovary(CHO) cells by using [3H]-prazosin as radioligand.; procedure, shortened: as §1
T3 sequence (P25100 whole entry): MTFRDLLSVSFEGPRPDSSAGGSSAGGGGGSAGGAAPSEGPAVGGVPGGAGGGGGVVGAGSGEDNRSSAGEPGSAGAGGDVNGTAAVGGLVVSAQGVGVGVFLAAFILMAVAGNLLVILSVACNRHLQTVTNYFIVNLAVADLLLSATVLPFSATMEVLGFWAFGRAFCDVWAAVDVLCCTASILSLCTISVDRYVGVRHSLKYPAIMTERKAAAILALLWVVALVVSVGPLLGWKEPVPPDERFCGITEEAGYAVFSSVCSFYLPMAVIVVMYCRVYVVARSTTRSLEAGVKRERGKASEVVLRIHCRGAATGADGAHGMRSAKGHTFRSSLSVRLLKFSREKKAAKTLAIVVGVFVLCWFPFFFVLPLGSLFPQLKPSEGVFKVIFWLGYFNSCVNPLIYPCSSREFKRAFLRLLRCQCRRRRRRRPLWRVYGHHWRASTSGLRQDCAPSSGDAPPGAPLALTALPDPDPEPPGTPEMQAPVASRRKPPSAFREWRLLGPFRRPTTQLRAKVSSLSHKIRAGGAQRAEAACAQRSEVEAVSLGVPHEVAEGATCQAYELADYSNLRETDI

[5] = target: T2, Alpha-1B adrenergic receptor; test: The binding affinity was evaluated on cloned human Alpha-1B adrenergic receptor expressed in chinese hamster ovary(CHO) cells by using [3H]prazosin as radioligand.; procedure, shortened: as §1
[6] = target: T4, Alpha-1A adrenergic receptor (Homo sapiens, UniProt P35348); test: The binding affinity was evaluated on cloned human Alpha-1A adrenergic receptor expressed in chinese hamster ovary(CHO) cells by using [3H]prazosin as radioligand.; procedure, shortened: as §1
T4 sequence (P35348 whole entry): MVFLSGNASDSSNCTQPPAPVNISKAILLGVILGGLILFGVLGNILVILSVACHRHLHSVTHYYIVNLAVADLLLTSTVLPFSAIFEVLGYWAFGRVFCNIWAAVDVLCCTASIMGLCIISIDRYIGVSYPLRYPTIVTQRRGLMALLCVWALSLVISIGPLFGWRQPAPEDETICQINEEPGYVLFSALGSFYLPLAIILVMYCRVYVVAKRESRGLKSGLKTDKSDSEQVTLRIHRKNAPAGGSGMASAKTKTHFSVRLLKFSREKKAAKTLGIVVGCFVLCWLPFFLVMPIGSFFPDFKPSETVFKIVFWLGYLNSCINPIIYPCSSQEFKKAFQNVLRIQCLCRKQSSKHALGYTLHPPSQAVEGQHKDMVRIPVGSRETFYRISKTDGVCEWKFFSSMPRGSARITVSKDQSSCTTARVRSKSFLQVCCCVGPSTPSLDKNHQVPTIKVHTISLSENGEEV

[7] = target: T5, 5-hydroxytryptamine receptor 1A (Homo sapiens, UniProt P08908); test: The binding affinity was evaluated on cloned human 5-hydroxytryptamine 1A receptor expressed in HeLa cells by using DPAT as radioligand.
T5 sequence (P08908 whole entry): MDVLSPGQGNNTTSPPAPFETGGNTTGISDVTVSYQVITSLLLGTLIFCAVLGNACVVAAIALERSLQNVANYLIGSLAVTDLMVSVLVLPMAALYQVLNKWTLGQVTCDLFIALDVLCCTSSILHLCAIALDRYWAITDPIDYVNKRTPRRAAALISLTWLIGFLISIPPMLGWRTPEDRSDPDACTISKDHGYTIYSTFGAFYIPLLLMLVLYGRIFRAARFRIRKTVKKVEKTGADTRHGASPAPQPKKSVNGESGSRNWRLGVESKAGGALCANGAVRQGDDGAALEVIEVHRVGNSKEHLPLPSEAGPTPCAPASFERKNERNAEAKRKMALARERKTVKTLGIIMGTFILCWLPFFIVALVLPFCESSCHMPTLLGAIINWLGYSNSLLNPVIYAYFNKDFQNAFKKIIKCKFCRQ
Procedure, shortened: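 Membranes from HeLa cells stably expressing human 5-HT1A, in 50 mM Tris-HCl pH 7.4, 2.5 mM MgCl2, 10 μM pargyline. Nonspecific binding with 10 μM 5-HT. Filtration. Ki by Cheng-Prusoff. 2–3 experiments in triplicate.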

[8] = target: T3, Alpha-1D adrenergic receptor; test: The binding affinity was evaluated on cloned human alpha-1D adrenergic receptor expressed in chinese hamster ovary(CHO) cells by using [3H]prazosin as radioligand.; procedure, shortened: as §1
[9] = target: T4, Alpha-1A adrenergic receptor; test: The binding affinity was evaluated on cloned human alpha-1A adrenergic receptor expressed in chinese hamster ovary(CHO) cells by using [3H]prazosin as radioligand.; procedure, shortened: as §1
[10] = target: T1, Alpha-2A adrenergic receptor [16-465]/Alpha-2B adrenergic receptor/Alpha-2C adrenergic receptor; test: The binding affinity was evaluated on Alpha-2 adrenergic receptor expressed in rat cortex by using [3H]rauwolscine as radioligand.
Procedure, shortened: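 Male Sprague-Dawley rat cerebral cortex membranes, washed in Tris-HCl pH 7.4 and resuspended with 10 μM pargyline and 0.1% ascorbic acid. Incubated 30 min at 25 °C with 0.5–1.5 nM [3H]rauwolscine. Nonspecific binding with 10 μM phentolamine. Filtration on PEI-treated filters. Ki by Cheng-Prusoff. 2–3 experiments in triplicate.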

Compound: CCCN(CCC)C1CCc2cccc(O)c2C1 (stereo not given)
pKi [1]: 6.08
pKi [2]: < 6
pKi [3]: < 6
pKi (D(2) dopamine receptor): < 6

Compound: COc1cccc(OC)c1OCCNCCOc1ccccc1OCc1ccccc1
pKi [4]: 10.2
pKi [5]: 9.27
pKi [6]: 9.33
pKi [7]: 7.93

Compound: COc1cccc(OC)c1OCCNCC1C(=O)c2ccccc2SC1c1ccccc1 (stereo not given)
pKi [8]: 6.37
pKi [5]: < 6
pKi [9]: 7.42
pKi [7]: 7.36

Compound: COc1cccc(OC)c1OCCNCC1Oc2ccccc2CC1c1ccccc1 (stereo not given)
pKi [4]: 7.28
pKi [2]: 6.51
pKi [10]: < 6
pKi [8]: 6.86
pKi [5]: 6.58
pKi [6]: 8.49
pKi [9]: 6.78
pKi [7]: 6.84
pKi [3]: < 6
pKi (D(2) dopamine receptor): < 6

Compound: COc1cccc(OC)c1OCCNCC1C(=O)c2ccccc2CC1c1ccccc1 (stereo not given)
pKi [1]: 6.45
pKi [2]: 6.11
pKi [8]: 6.88
pKi [9]: 8.06
pKi [7]: 6.83
pKi [3]: 6.63
pKi (D(2) dopamine receptor): < 6

Compound: COc1cccc(OC)c1OCCNCC1COc2ccccc2O1 (stereo not given) [WB-4101 hydrochloride]
pKi [1]: 7.83
pKi [9]: 9.37
pKi [7]: 8.68
pKi [3]: 6
pKi (D(2) dopamine receptor): 6.91

More lines, now with the values ahead:

pKi [4]: 6.95
pKi [5]: 6.84
pKi [6]: 7.14
pKi [7]: 8.08
Compound: COc1cccc(OC)c1OCCNCC1=Cc2ccccc2OC1c1ccccc1 (stereo not given)

pKi [1]: < 6
pKi [2]: 6.84
pKi [8]: 7.93
pKi [9]: 9.22
pKi [7]: 6.73
pKi [3]: 6.2
pKi (D(2) dopamine receptor): < 6
Compound: COc1cccc(OC)c1OCCNCC1C(=O)c2ccccc2OC1c1ccccc1 (stereo not given)
